According to ChEMBL document CHEMBL1649572, “Synergistic interaction between silver nanoparticles and membrane-permeabilizing antimicrobial peptides” (Antimicrob Agents Chemother, 2009):
In brackets after ≈: the same amount, converted by molar mass. Square brackets hold non-standard residues; d marks the D form. Peptide text beside a SMILES is read from it. * marks the point of attachment. Orn = NCCC[C@H](N)C(=O)O; NHCH2CH2OH = OCCN*; For = O=C*

Tests used:
[1] = system: Acinetobacter calcoaceticus; assay: microbe, parasite or virus in culture; assay type: functional; conditions: DSM 586
[2] = system: Escherichia coli; assay: Antibacterial activity against Escherichia coli DSM 498 in presence of silver nitrate; assay type: functional
Outline: (§1)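 Two-dimensional (checkerboard) microdilution: AgNO3 or carbon-matrix-stabilized silver nanoparticles (mean diameter 25 nm) crossed with a membrane-active antimicrobial peptide, in salt-free Luria/Miller bouillon. Nanoparticles dissolved in 8 mM Tris/HCl pH 7.6 with 150 mM NaCl. MICs taken alone and in combination; FIC index = MIC(A with B)/MIC(A alone) + MIC(B with A)/MIC(B alone). <0.5 synergy, 0.5–2.0 additive, >2.0 antagonism.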

[3] = system: Bacillus subtilis; assay: Antibacterial activity against Bacillus subtilis DSM 347 in presence of silver nanoparticles; assay type: functional
Outline: as §1

[4] = system: Kocuria rhizophila; assay: Antibacterial activity against Kocuria rhizophila DSM 348 in presence of silver nitrate; assay type: functional
Outline: as §1

[5] = system: Micrococcus luteus; assay: microbe, parasite or virus in culture; assay type: functional; conditions: DSM 1790
[6] = system: Pseudomonas fluorescens; assay: Antibacterial activity against Pseudomonas fluorescens DSM 50090 in presence of silver nitrate; assay type: functional
Outline: as §1

[7] = system: Enterobacter helveticus; assay: microbe, parasite or virus in culture; assay type: functional; conditions: Franconibacter helveticus, DSM 18396
[8] = system: Bacillus subtilis; assay: microbe, parasite or virus in culture; assay type: functional; conditions: DSM 347
[9] = Toxicity in human erythrocytes assessed as hemolysis by serial dilution method
[10] = system: Proteus myxofaciens; assay: microbe, parasite or virus in culture; assay type: functional; conditions: DSM 4482
[11] = system: Bacillus subtilis; assay: Antibacterial activity against Bacillus subtilis DSM 347 in presence of silver nitrate; assay type: functional
Outline: as §1

[12] = system: Kocuria rhizophila; assay: Antibacterial activity against Kocuria rhizophila DSM 348 in presence of silver nanoparticles; assay type: functional
Outline: as §1

[13] = system: Escherichia coli; assay: Antibacterial activity against Escherichia coli DSM 498 in presence of silver nanoparticles; assay type: functional
Outline: as §1

[14] = system: Kocuria rhizophila; assay: microbe, parasite or virus in culture; assay type: functional; conditions: DSM 348
[15] = system: Aeromonas bestiarum; assay: microbe, parasite or virus in culture; assay type: functional; conditions: DSM 13956
[16] = system: Escherichia coli; assay: microbe, parasite or virus in culture; assay type: functional; conditions: DSM 498
[17] = system: Pseudomonas fluorescens; assay: Antibacterial activity against Pseudomonas fluorescens DSM 50090 in presence of silver nanoparticles; assay type: functional
Outline: as §1

[18] = system: Pseudomonas fluorescens; assay: microbe, parasite or virus in culture; assay type: functional; conditions: DSM 50090
[19] = system: Micrococcus luteus; assay: Antibacterial activity against Micrococcus luteus DSM 1790 in presence of silver nanoparticles; assay type: functional
Outline: as §1

[20] = system: Micrococcus luteus; assay: Antibacterial activity against Micrococcus luteus DSM 1790 in presence of silver nitrate; assay type: functional
Outline: as §1

[21] = system: Enterobacter helveticus; assay: Antibacterial activity against Enterobacter helveticus DSM 18396 in presence of silver nanoparticles; assay type: functional, Franconibacter helveticus
Outline: as §1

[22] = system: Enterobacter helveticus; assay: Antibacterial activity against Enterobacter helveticus DSM 18396 in presence of silver nitrate; assay type: functional, Franconibacter helveticus
Outline: as §1

[23] = system: Acinetobacter calcoaceticus; assay: Antibacterial activity against Acinetobacter calcoaceticus DSM 586 in presence of silver nitrate; assay type: functional
Outline: as §1

[24] = system: Aeromonas bestiarum; conditions: DSM 13956
[25] = system: Escherichia coli; conditions: DSM 498
[26] = system: Acinetobacter calcoaceticus; conditions: DSM 586
[27] = system: Enterobacter helveticus; conditions: Franconibacter helveticus; DSM 18396
[28] = system: Proteus myxofaciens; conditions: DSM 4482
[29] = system: Proteus myxofaciens; assay: Antibacterial activity against Proteus myxofaciens DSM 4482 in presence of silver nanoparticles; assay type: functional
Outline: as §1

[30] = system: Aeromonas bestiarum; assay: Antibacterial activity against Aeromonas bestiarum DSM 13956 in presence of silver nitrate; assay type: functional
Outline: as §1

[31] = system: Bacillus subtilis; conditions: DSM 347
[32] = system: Micrococcus luteus; conditions: DSM 1790
[33] = system: Pseudomonas fluorescens; conditions: DSM 50090
[34] = system: Kocuria rhizophila; conditions: DSM 348
[35] = system: Aeromonas bestiarum; assay: Antibacterial activity against Aeromonas bestiarum DSM 13956 in presence of silver nanoparticles; assay type: functional
Outline: as §1

[36] = system: Proteus myxofaciens; assay: Antibacterial activity against Proteus myxofaciens DSM 4482 in presence of silver nitrate; assay type: functional
Outline: as §1

| Compound | MIC [1] [µg/mL] | fractional inhibitory concentration index (FICI) [2] | fractional inhibitory concentration index (FICI) [3] | fractional inhibitory concentration index (FICI) [4] | MIC [5] [µg/mL] | fractional inhibitory concentration index (FICI) [6] | MIC [7] [µg/mL] | MIC [8] [µg/mL] | HC50 ([9]; human erythrocytes) [µg/mL] | MIC [10] [µg/mL] | fractional inhibitory concentration index (FICI) [11] | fractional inhibitory concentration index (FICI) [12] | fractional inhibitory concentration index (FICI) [13] | MIC [14] [µg/mL] | MIC [15] [µg/mL] | MIC [16] [µg/mL] | MIC [18] [µg/mL] | fractional inhibitory concentration index (FICI) [19] | fractional inhibitory concentration index (FICI) [20] | fractional inhibitory concentration index (FICI) [23] | other results |
| --- | --- | --- | --- | --- | --- | --- | --- | --- | --- | --- | --- | --- | --- | --- | --- | --- | --- | --- | --- | --- | --- |
| CC(=O)NC(C)(C)C(=O)N1CCC[C@H]1C(=O)NC(C)(C)C(=O)N[C@@H](C)C(=O)NC(C)(C)C(=O)N[C@@H](C)C(=O)N[C@@H](CCC(N)=O)C(=O)NC(C)(C)C(=O)N[C@H](C(=O)NC(C)(C)C(=O)NCC(=O)N[C@@H](CC(C)C)C(=O)NC(C)(C)C(=O)N1CCC[C@H]1C(=O)N[C@H](C(=O)NC(C)(C)C(=O)NC(C)(C)C(=O)N[C@@H](CCC(=O)O)C(=O)N[C@@H](CCC(N)=O)C(=O)N[C@H](CO)Cc1ccccc1)C(C)C)C(C)C [ALAMETHICIN] | 256 (≈ 130 µM) | 0.5 | 0.88 | 1 | 8 (≈ 4.07 µM) | 1 | 256 (≈ 130 µM) | 8 (≈ 4.07 µM) | 17.9 | 256 (≈ 130 µM) | 1 | 1 | 0.5 | 8 (≈ 4.07 µM) | 256 (≈ 130 µM) | 256 (≈ 130 µM) | 128 (≈ 65.2 µM) | – | – | – | fractional inhibitory concentration index (FICI) [17]: 1 |
| POLYMYXIN B [listing 1 of 2 here] | – | – | – | – | – | – | – | – | – | – | – | – | – | – | – | – | – | – | – | – | HC50 ([9]; erythrocyte): 210.7 µg/mL |
| CC(C)C[C@@H](NC(=O)[C@H](C)NC(=O)CNC(=O)[C@@H](NC=O)C(C)C)C(=O)N[C@@H](C)C(=O)N[C@@H](C(=O)N[C@H](C(=O)N[C@@H](C(=O)N[C@@H](Cc1c[nH]c2ccccc12)C(=O)N[C@H](CC(C)C)C(=O)N[C@@H](Cc1c[nH]c2ccccc12)C(=O)N[C@H](CC(C)C)C(=O)N[C@@H](Cc1c[nH]c2ccccc12)C(=O)N[C@H](CC(C)C)C(=O)N[C@@H](Cc1c[nH]c2ccccc12)C(=O)NCCO)C(C)C)C(C)C)C(C)C [GRAMICIDIN A] (For-VGA[dL]A[dV]V[dV]W[dL]W[dL]W[dL]W-NHCH2CH2OH) | > 128 | – | 0.94 | 0.79 | 1 (≈ 0.531 µM) | – | > 128 | 1 (≈ 0.531 µM) | 2.3 | > 128 | 0.42 | 1.04 | – | 1 (≈ 0.531 µM) | > 128 | > 128 | > 128 | 1.04 | 0.88 | – | – |
| H-GIGKFLHSAKKFGKAFVGEIMNS-OH [MAGAININ 2] | 16 | 1 | 0.67 | 0.67 | 16 | – | 8 | 16 | 202 | > 256 | 0.69 | 0.96 | 0.86 | 16 | > 256 | 16 | > 256 | 1.04 | 1.02 | 0.79 | fractional inhibitory concentration index (FICI) [21]: 0.59; fractional inhibitory concentration index (FICI) [22]: 0.71 |
| H-GMASKAGAIAGKIAKVALKAL-NH2 | 8 | 0.67 | 0.71 | 1.08 | 4 | – | 8 | 8 | 165 | > 256 | 0.92 | 1.01 | 1 | 8 | > 256 | 8 | > 256 | 1 | 0.71 | 1.08 | fractional inhibitory concentration index (FICI) [21]: 0.57; fractional inhibitory concentration index (FICI) [22]: 0.71 |
| POLYMYXIN B [listing 2 of 2 here] | – | 0.38 | 0.96 | 0.83 | – | 0.56 | – | – | – | – | 0.59 | 0.61 | 0.38 | – | – | – | – | 0.96 | 0.58 | 0.83 | MIC [24]: 16 µg/mL; MIC [25]: 1 µg/mL; MIC [26]: 1 µg/mL; MIC [27]: 1 µg/mL; MIC [28]: 16 µg/mL; fractional inhibitory concentration index (FICI) ([21]; Franconibacter helveticus): 0.38; fractional inhibitory concentration index (FICI) [29]: 0.23; fractional inhibitory concentration index (FICI) [30]: 0.5; MIC [31]: 8 µg/mL; fractional inhibitory concentration index (FICI) ([22]; Franconibacter helveticus): 0.29; MIC [32]: 4 µg/mL; MIC [33]: 128 µg/mL; MIC [34]: 16 µg/mL; fractional inhibitory concentration index (FICI) [17]: 0.27; fractional inhibitory concentration index (FICI) [35]: 0.39; fractional inhibitory concentration index (FICI) [36]: 0.23 |
| CC(C)C[C@@H]1NC(=O)[C@H](CCCN)NC(=O)[C@H](C(C)C)NC(=O)[C@@H]2CCCN2C(=O)[C@@H](Cc2ccccc2)NC(=O)[C@H](CC(C)C)NC(=O)[C@H](CCCN)NC(=O)[C@H](C(C)C)NC(=O)[C@@H]2CCCN2C(=O)[C@@H](Cc2ccccc2)NC1=O [GRAMICIDIN S] (cyclo(L[dF]PV[Orn]L[dF]PV[Orn])) | 16 (≈ 14 µM) | 0.83 | 0.77 | 0.92 | 2 (≈ 1.75 µM) | 0.67 | 4 (≈ 3.5 µM) | 2 (≈ 1.75 µM) | 10.1 | 16 (≈ 14 µM) | 0.73 | 0.83 | 0.56 | 4 (≈ 3.5 µM) | 32 (≈ 28 µM) | 8 (≈ 7.01 µM) | 16 (≈ 14 µM) | 1.25 | 0.92 | 0.77 | fractional inhibitory concentration index (FICI) [21]: 0.44; fractional inhibitory concentration index (FICI) [29]: 0.38; fractional inhibitory concentration index (FICI) [30]: 0.53; fractional inhibitory concentration index (FICI) [22]: 0.32; fractional inhibitory concentration index (FICI) [17]: 0.48; fractional inhibitory concentration index (FICI) [35]: 0.63; fractional inhibitory concentration index (FICI) [36]: 0.63 |
